Laboratory results published in PubChem BioAssay AID602152 (Broad Institute, 2011).
Calls of active or inactive are those of the source.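 Rule for the calls: active = efflux reduced below the neutral control level, like a known efflux blocker; inactive = efflux raised or left unchanged.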

Experiment: SR-BI-mediated cholesterol efflux to HDL inhibition, dose response, mechanism study for SR-BI HDL uptake inhibitor project, ldlA[mSR-BI] cells, [3H]cholesterol, dry powder (AID 602152)
Details: [3H]cholesterol efflux to HDL, LSC; at 25 µM (top of the series)
Method in brief: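 Material: ldlA[mSR-BI] cells, mouse SR-BI expressing / Times: 2-day label, 24 h equilibration, 1 h compound, 2 h efflux / Buffer or medium: assay medium at pH 7.4 with 0.5% DMSO / Dosing: compounds delivered in 0.5% DMSO / Technique: liquid scintillation counting of 3H in medium and cells / Reagent: HDL, 100 µg/mL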

SMILES	efflux, percent of neutral control
C[C@H](C(=O)NC1CCCC1)N(C(=O)Cn1nnc(-c2ccc3c(c2)OCO3)n1)C1CCCCC1	6.75% (active)
COCC(=O)N1CCc2cc(-c3csc(NC(=O)c4cc(OC)cc(OC)c4)n3)ccc21	9.23% (active)
